{
  "source": "paper PMC2925318",
  "about": "(Tetrahedron, 2010)",
  "biological_target": "Concanavalin A (Con A) (Canavalia ensiformis, UniProt P02866)",
  "sequence (P02866 164-281 limits assumed)": "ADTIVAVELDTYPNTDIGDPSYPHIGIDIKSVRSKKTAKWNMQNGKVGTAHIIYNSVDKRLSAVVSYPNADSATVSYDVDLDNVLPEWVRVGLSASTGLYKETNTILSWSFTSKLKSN",
  "sequence (P02866 30-148 limits assumed)": "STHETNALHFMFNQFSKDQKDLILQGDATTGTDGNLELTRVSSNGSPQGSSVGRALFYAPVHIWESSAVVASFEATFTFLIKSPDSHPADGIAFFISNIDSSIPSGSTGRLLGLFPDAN",
  "format": "binding",
  "in_short": "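Gold chip with mixed carboxyl/hydroxyl dithiol monolayer, aminoethoxyethyl mannoside coupled by EDC/NHS; hydroxyl-only reference flowcell. Con A (2 μM monomer) mixed 1:1 with test compound, equilibrated ≥1 h, then injected at 10 μL/min in 10 mM PBS pH 7.4, 25 °C. Methyl-mannose/HCl regeneration. Glycodendrimers run in triplicate, 2-fold series 50 μg/mL–39 ng/mL. Double-referenced equilibrium responses were fitted to a four-parameter logistic to give IC50.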",
  "data": [
    {"smiles": "CO[C@H]1O[C@H](CO)[C@@H](O)[C@H](O)[C@@H]1O", "note": "[Methyl mannose]", "values": [
      {"measurement": "IC50", "value": 240, "unit": "µM"}
    ]}
  ]
}
